Measured values published in ChEMBL document CHEMBL1275391, “Design, synthesis, and preclinical evaluation of new 5,6- (or 6,7-) disubstituted-2-(fluorophenyl)quinolin-4-one derivatives as potent antitumor agents” (J Med Chem, 2010).
Calls of active or inactive are those of the source. The calls are words filed in the database; no cut-off is given here.

Columns and labels:
[1] = tested on: HL-60; assay: Cytotoxicity against human HL60 cells after 48 hrs by MTT assay; type: functional, cell-based; settings: HL-60, 48 h
How it was run: (§1)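 Cells exposed to a range of compound concentrations for 48 h, washed once with PBS, then incubated with MTT for 2 h. Formazan dissolved in DMSO and absorbance read at 570 nm. IC50 taken as the concentration giving 50% inhibition of proliferation.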

[2] = Cytotoxicity against human Hep3B cells after 48 hrs by MTT assay; type: functional, cell-based, Hep 3B2; how it was run: as §1
[3] = tested on: HCT-116; assay: Cytotoxicity against human HCT116 cells after 48 hrs by MTT assay; type: functional, cell-based; settings: HCT-116, 48 h; how it was run: as §1
[4] = tested on: NCI-H460; assay: Cytotoxicity against human H460 cells after 48 hrs by MTT assay; type: functional, cell-based; settings: NCI-H460, 48 h; how it was run: as §1
[5] = tested on: Hep 3B2; assay: Antitumor activity against human Hep3B cells xenografted in BALB/c nude mouse assessed as inhibition of tumor growth administered at 7.5 to 30 mg/kg, po qd for 5 times per week for 4 weeks; type: functional, organism-based; settings: TDE = time-dependent effect
How it was run: (§2)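 Male Balb/c nude mice, 4-6 weeks, 18-20 g; 2 × 10^6 Hep3B cells in 0.1 mL injected subcutaneously into right flank. Dosing began when tumors exceeded 100 mm3 (day 0), given po or iv once daily, 5 days/week for 4 weeks, stopped day 28. Tumor volume (length × width² × 0.5) and body weight recorded every 7 days; T/C = (Tn − T0)/(Cn − C0) × 100%.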

[6] = tested on: Hep 3B2; assay: Antitumor activity against human Hep3B cells xenografted in iv dosed BALB/c nude mouse assessed as inhibition of tumor growth administered qd for 5 times per week for 4 weeks measured on day 28; type: functional, organism-based; how it was run: as §2
[7] = tested on: Hep 3B2; assay: Antitumor activity against human Hep3B cells xenografted in BALB/c nude mouse assessed as inhibition of tumor growth administered at 7.5 mg/kg, po qd for 5 times per week for 4 weeks
[8] = tested on: Hep 3B2; assay: Antitumor activity against human Hep3B cells xenografted in po dosed BALB/c nude mouse assessed as inhibition of tumor growth administered qd for 5 times per week for 4 weeks measured on day 28; type: functional, organism-based; how it was run: as §2
[9] = tested on: Hep 3B2; assay: Antitumor activity against human Hep3B cells xenografted in BALB/c nude mouse assessed as inhibition of tumor growth administered at 7.5 mg/kg, po qd for 5 times per week for 4 weeks; type: functional, organism-based; parameters: dose 7.5 mg/kg; how it was run: as §2
[10] = tested on: Hep 3B2; assay: Antitumor activity against human Hep3B cells xenografted in BALB/c nude mouse assessed as inhibition of tumor growth administered at 7.5 to 30 mg/kg, iv qd for 5 times per week for 4 weeks; type: functional, organism-based; settings: TDE = time-dependent effect; how it was run: as §2
[11] = tested on: Mus musculus; assay: Toxicity in human Hep3B cells xenografted BALB/c nude mouse assessed as change in body weight at 7.5 to 30 mg/kg, po qd for 5 times per week for 4 weeks measured on day 28; type: organism-based, Hep 3B2; parameters: dose 7.5-30 mg/kg, route oral; settings: in vivo, 672 h
How it was run: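 Male Balb/c nude mice, 4-6 weeks old and 18-20 g, were housed under SPF conditions. Each received 2 × 10^6 Hep3B cells in 0.1 mL s.c. into the right flank. Once tumors exceeded 100 mm3 (day 0), animals were grouped and dosed orally once daily, 5 days/week for 4 weeks. Body weight and tumor size were recorded every 7 days up to day 28.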

[12] = tested on: Hep 3B2; assay: Antitumor activity against human Hep3B cells xenografted in BALB/c nude mouse assessed as inhibition of complete tumor growth administered at 30 mg/kg, po qd for 5 times per week for 4 weeks; type: functional, organism-based; parameters: dose 30 mg/kg; how it was run: as §2

For `O=c1cc(-c2ccccc2F)[nH]c2ccc(O)c(O)c12`, the IC50 [1] was 0.5 µM, the IC50 [2] was 3.9 µM and the IC50 [3] was 0.6 µM. For the same compound, the IC50 [4] was 4.1 µM.
`COc1cc2c(=O)cc(-c3cccc(F)c3)[nH]c2cc1O` gave an IC50 [1] of 0.9 µM, an IC50 [2] of 5.3 µM and an IC50 [3] of 1.1 µM. It also gave an IC50 [4] of 4.8 µM.
`O=c1cc(-c2ccccc2F)[nH]c2cc3c(cc12)OCO3` gave an IC50 [1] of 0.08 µM, an IC50 [2] of 0.13 µM and an IC50 [3] of 0.15 µM. For the same compound, the IC50 [4] was 0.14 µM.
With `COc1ccc2[nH]c(-c3cccc(F)c3)cc(=O)c2c1OP(=O)([O-])[O-].[Na+].[Na+]` the Activity [5] was “tde”, the Activity [6] was “Dose-dependent effect” and the Activity [7] was “Active”. For the same compound, the Activity [8] was “Dose-dependent effect”, the Activity [9] was “Active” and the Activity [10] was “tde”. For the same compound, the Activity [11] was “Non-toxic” and the Activity [12] was “Active”.
In the case of `COc1ccc2[nH]c(-c3cccc(F)c3)cc(=O)c2c1OC`, the IC50 [1] is reported as 1.3 µM, the IC50 [2] is reported as 2.6 µM and the IC50 [3] is reported as 1.2 µM. It also gave an IC50 [4] of 3.5 µM.
In the case of `O=c1cc(-c2ccc(F)cc2)[nH]c2ccc3c(c12)OCO3`, the IC50 [1] is reported as > 10 µM, the IC50 [2] is reported as > 10 µM and the IC50 [3] is reported as > 10 µM. For the same compound, the IC50 [4] was > 10 µM.
With `COc1ccc2[nH]c(-c3ccc(F)cc3)cc(=O)c2c1OC` the IC50 [1] was 2 µM, the IC50 [2] was > 20 µM and the IC50 [3] was > 20 µM. For the same compound, the IC50 [4] was > 20 µM.
With `COc1cc2c(=O)cc(-c3ccc(F)cc3)[nH]c2cc1O` the IC50 [1] was 38.2 µM, the IC50 [2] was > 100 µM and the IC50 [3] was > 100 µM. For the same compound, the IC50 [4] was > 100 µM.
For `COc1ccc2[nH]c(-c3ccccc3F)cc(=O)c2c1O`, the IC50 [1] was 0.07 µM, the IC50 [2] was 0.05 µM and the IC50 [3] was 0.05 µM. For the same compound, the IC50 [4] was 0.11 µM.
For `COc1ccc2[nH]c(-c3ccccc3F)cc(=O)c2c1OC`, the IC50 [1] was 3.7 µM, the IC50 [2] was > 20 µM and the IC50 [3] was > 20 µM. For the same compound, the IC50 [4] was > 20 µM.
In the case of `O=c1cc(-c2ccc(F)cc2)[nH]c2ccc(O)c(O)c12`, the IC50 [1] is reported as 38.6 µM, the IC50 [2] is reported as 100 µM and the IC50 [3] is reported as > 100 µM. The IC50 [4] was 100 µM.
`O=c1cc(-c2ccccc2F)[nH]c2ccc3c(c12)OCO3` showed an IC50 [1] of 1 µM, an IC50 [2] of 1.9 µM and an IC50 [3] of 2.1 µM. The IC50 [4] was 4.5 µM.
`COc1ccc2[nH]c(-c3ccc(F)cc3)cc(=O)c2c1O` showed an IC50 [1] of 1.8 µM, an IC50 [2] of 11 µM and an IC50 [3] of 2.4 µM. The IC50 [4] was 8.8 µM.
Work on `O=c1cc(-c2cccc(F)c2)[nH]c2ccc(O)c(O)c12` yielded an IC50 [1] of 0.3 µM, an IC50 [2] of 6.9 µM and an IC50 [3] of 8.2 µM. It also gave an IC50 [4] of 6.1 µM.
In the case of `O=c1cc(-c2cccc(F)c2)[nH]c2ccc3c(c12)OCO3`, the IC50 [1] is reported as 0.7 µM, the IC50 [2] is reported as 2.4 µM and the IC50 [3] is reported as 2.5 µM. For the same compound, the IC50 [4] was 3.2 µM.
With `COc1cc2c(=O)cc(-c3ccccc3F)[nH]c2cc1O` the IC50 [1] was 1.3 µM, the IC50 [2] was 5.3 µM and the IC50 [3] was 5.8 µM. The IC50 [4] was 4.4 µM.
